These results are taken from ChEMBL document CHEMBL1159110, “Mevalonate analogues as substrates of enzymes in the isoprenoid biosynthetic pathway of Streptococcus pneumoniae” (Bioorg Med Chem, 2010).

Calls of active or inactive are those of the source. The rule behind the calls is not given here. Some results are limits rather than exact numbers.

The subject of assay [1] is Streptococcus pneumoniae. In words: Activity of Streptococcus pneumoniae mevalonate kinase expressed in Escherichia coli by pyruvate kinase/lactate dehydrogenase coupled assay. The method in brief:
(§1)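 S. pneumoniae MK expressed in E. coli as His6-GST fusion, with tags removed. Lactone analogues were hydrolysed in 2.0 M LiOH (rt, 1 h), titrated to pH 7.0, and used as racemic acids. ADP formation was coupled to NADH oxidation (pyruvate kinase 10.0 units/ml, lactate dehydrogenase 20.0 units/ml), read continuously at 386 nm. Buffer: ATP 4.0 mM, MgCl2 5.0 mM, NADH 0.82 mM, PEP 1.0 mM, KCl 50 mM, β-mercaptoethanol 20.0 mM, Hepes/K+ 50 mM pH 8.0, 25 °C. Progress curves were compared with mevalonate.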

The test system of assay [2] is Streptococcus pneumoniae. In words: Activity of Streptococcus pneumoniae phosphomevalonate kinase expressed in Escherichia coli by pyruvate kinase/lactate dehydrogenase coupled assay. The method in brief:
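S. pneumoniae PMK was expressed in E. coli as His6-GST fusion, with tags removed. Substrates were the phosphorylated analogues, compared with phosphomevalonate. ADP formation was linked 1:1 to NADH oxidation via pyruvate kinase (10.0 units/ml) and lactate dehydrogenase (20.0 units/ml), monitored at 386 nm. Conditions: ATP 4.0 mM, MgCl2 5.0 mM, NADH 0.82 mM, PEP 1.0 mM, KCl 50 mM, β-mercaptoethanol 20.0 mM, Hepes/K+ 50 mM pH 8.0, 25 °C.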

Assay [3] deals with Streptococcus pneumoniae. In words: Activity of Streptococcus pneumoniae mevalonate kinase expressed in Escherichia coli assessed as enzyme activity by pyruvate kinase/lactate dehydrogenase coupled assay relative to mevalonate. The procedure, abridged:
as §1

Assay [4] is described as follows: Binding affinity to Streptococcus pneumoniae mevalonate kinase.

For the compound `C#CC(O)(CCO)CC(=O)O` (racemic), the result in assay [1] and in assay [2] was Active.

As for `C=C(C)C(O)(CCO)CC(=O)O` (racemic), the Activity in assay [3] was < 0.0025%.

`C=CC(O)(CCO)CC(=O)O` (racemic): the outcome in assay [1] and in assay [2] was Active.

For `C=CCC(O)(CCO)CC(=O)O` (racemic), the result in assay [1] and in assay [2] was Active.

For `CC#CC(O)(CCO)CC(=O)O` (racemic), the Activity in assay [3] is < 0.0025%.

Regarding `CC(C)C(O)(CCO)CC(=O)O` (racemic), in assay [3], the Activity is < 0.0025%.

Consider `CC(C)CC(O)(CCO)CC(=O)O` (racemic), for which the outcome in assay [1] and in assay [2] was Active.

In the case of `CCC(O)(CCO)CC(=O)O` (racemic), the result in assay [1] and in assay [2] was Active.

Regarding `CCCC(O)(CCO)CC(=O)O` (racemic), the result in assay [1] and in assay [2] was Active.

For `CCCCC(O)(CCO)CC(=O)O` (racemic), the Activity in assay [3] is < 0.0025%.

As to `O=C(O)CC(O)(CCO)C1CC1` (racemic), the outcome in assay [1] and in assay [2] was Active.

For orientation: Ki means the equilibrium dissociation constant of an inhibitor or competing ligand from its target. Lower therefore signals higher affinity. Compound `C[C@@](O)(CCOP(=O)(O)OP(=O)(O)O)CC(=O)O` [DIPHOSPHOMELAVONATE] came in with a Ki in assay [4] of 0.5 µM.
